This note sets out measurements from the EternaBench riboswitch data.

In the series the test system is MS2 coat protein. Description: apparent Kd, MS2 coat protein; higher = weaker binding; RNA-MaP array; FMN 200 µM where present. An outline of the steps: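 Apparent Kd: the median of filtered binding-curve fits from single clusters. Designs were transcribed on Illumina sequencing-chip clusters by stalled E. coli RNA polymerase and titrated with SNAP-549-labelled MS2 coat protein from 0.7 or 1.5 nM, doubling to 3 µM, in 100 mM Tris-HCl pH 7.5, 80 mM KCl, 4 mM MgCl2, BSA, DTT, yeast tRNA and Tween-20. Each series ran without and then with constant ligand, and green signal was normalised to red-channel RNA signal and control-cluster median Fmax.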

Where [1] appears, read: designed as: ON switch for flavin mononucleotide, no ligand.
The mark [2] stands for this setting: ligand present: flavin mononucleotide, designed as: ON switch for flavin mononucleotide.
Setting [3] is: designed as: OFF switch for flavin mononucleotide, no ligand.
[4] abbreviates: ligand present: flavin mononucleotide, designed as: OFF switch for flavin mononucleotide.

As a reminder, the apparent Kd is a dissociation constant that holds for the conditions of the assay.

Take “GCCAUCAUAUGAGGAUAUGACACCGAAACGGUGUCAGAAGGCAUGUCGAUAGACAUGAGGAUCACCCAUGUAUUAAUGAUGGCA”: the “apparent Kd” value by setting is: under setting [1], 1090 nM; under setting [2], 95.1 nM. “AGAAACUACGAGAAGGACAUGAGGAUCACCCAUGUAACCACUAUGUGGAAUGUAGGAUAUCGUAGUUUCAGGAUCGUGAGAUCA”: the “apparent Kd” value under setting [3] is 6.17 nM and the “apparent Kd” value under setting [4] is 9.84 nM. In the same order, the values of “UUACCCUCAGUAAGGAUAUCUUUAUCUGCUGAUUUAGAGAAGGUACAUGAGGAUCACCCAUGUGCGAUUGGGCA” are 80.3 nM and 501 nM.

Regarding “GGGAGACAUGAGGAUCACCCAUGUGAAAACGUGGCAGGAUAUGCAUGGAAACCAUACUGUGCAGAAGGGCCUUGUC”, the “apparent Kd” value came out at 60.5 nM under setting [1] and 33.1 nM under setting [2]. As for “GGCGGAGUAGGAUAUACAUGAGGAUCACCCAUGUAACCUGAUGGCGUAGGUCUUCUAUGUAGAAGGGCUACGCC”, the “apparent Kd” value is 17.4 nM under setting [3] and 16.7 nM under setting [4]. As to “GCCAUCGUAUGAGGAUAUGGCGCCGAAACGGUGCCAGAAGGCAUGUCAAUAGACAUGAGGAUCACCCAUGUGUUAUCGAUGGCA”, the “apparent Kd” value under setting [1] amounted to 134 nM and the “apparent Kd” value under setting [2] came to 11.9 nM.

Regarding “UAACCGCAGCAGAAGGGACGUCGGGUGGACUAGUCAGGAUAUGCAUGCCGGCAUAGACAUGAGGAUCACCCAUGUACGAGUGGC”, the “apparent Kd” value reads like this: under setting [1], 347 nM; under setting [2], 87.5 nM. The like results for “UUGGACGUCGUAGGAUAUGUAGGAUAUUCCUACAUGAGGAUCACCCAUGUUGAGAUGGAAGAAGGACAGAAGGACGAUGUCCAU” were, in that order, 25.3 nM and 4.05 nM. In the same order, the values of “GCCAUCGCAUGAGGAUAUGGCACCGUUGCGGUGCCAGAAGGCAUGUCAAAUGACAUGAGGAUCACCCAUGUAGUUAAGAUGGCA” are 218 nM and 13.8 nM. The like results for “CGCUGUCACGCAGGAUAUGCAUUGGAUUCCAAUGCAGAAGGGCGAUUACAUGAGGAUCACCCAUGUGUCGACAGUGAAGAAGAG” were, in that order, 599 nM and 44 nM. As for “UUUAUUUUGCAAGGAUAUGUUUAAUUUUAGUUUCCUUACACAUGAGGAUCACCCAUGUUAUACUUACAGAAGGUGCGUAAUUUU”, the “apparent Kd” value under setting [3] was 130 nM and the “apparent Kd” value under setting [4] is 103 nM. The like results for “AUCAUGUCAGGAUAUGUGACAUGGAUCUUCGGAUCAAGAUCACAGAAGGGACAUGAGGAUCACCCAUGUCGAUC” were, in that order, 98.8 nM and 53.4 nM.

As to “AAUUGGAUGCAGAAGGCAUGGACGACUCGUCACAUUAACAUGAGGAUCACCCAUGUAAAAUAACAUGAGGAUAUGCAUCCUAAA”, the “apparent Kd” value is, setting by setting: under setting [1], 9.81 nM; under setting [2], 6.15 nM. In the same order, the values of “CUUAAAGACGAGAAGGCUGAUUUGACAUGAGCGUCAGCCGUGUAACAUGAGGAUCACCCAUGUGCGGAGGAUAUUGAUCUUGAG” are 12.3 nM and 13.9 nM. In the same order, the values of “CCUAAGGACACAGGAUAUAGCGUGGUGGCCGGACUCCAACAGCGAGCGGCGCUAGAAGGGUGACCACAUGAGGAUCACCCAUGU” are 709 nM and 370 nM.

As to “AUUGUAUAGGAAGGAUAUAGAAUAUUAUUUUAACAUGAGGAUCACCCAUGUAACCUUAUGUGUAGCUAGAAGGUCCGUUUAUUA”, the “apparent Kd” value runs as follows: under setting [3], 110 nM; under setting [4], 162 nM.

With “CGCGAUGCGGUUGGCCCUGGGCGAGAGGAUAUGGGCAGCGGGACAUGAGGAUCACCCAUGUUCUCUCAGAAGGCUCGAGCAGGC”, the “apparent Kd” value worked out at 217 nM under setting [1] and 34.7 nM under setting [2]. Consider “GGUGCGUAUGUGAGGAUAUGCUGGUCCUUGGCUCAGCAGAAGGCACAUGAGGAUCACCCAUGUGGUGUCGUACC”, for which the “apparent Kd” value under setting [3] came out at 333 nM and the “apparent Kd” value under setting [4] worked out at 21.8 nM. Turning to “AAUUAACAUGAGGAUCACCCAUGUGAGGAUAUGGUAUUAUUUGGACAGUUAUGAUAUACCAGAAGGCACAUAUA”, the “apparent Kd” value by setting is: under setting [3], 63.4 nM; under setting [4], 108 nM.

“GCCAGGCAUGUAGGAUAUCCAUUGCGUCGCGAUGGAGAAGGGCAACACACAUGAGGAUCACCCAUGUGGUCACCCAUGUCGUGU”: the “apparent Kd” value by setting is: under setting [3], 217 nM; under setting [4], 225 nM. In the same order, the values of “AAAAUACAUGAGGAUCACCCAUGUUAGGAUAUGCAAAGCCCAGUUAGCUUUUGGGUAGGUAGAAGGGACGGGUA” are 23.4 nM and 20.2 nM.

With “AUCAGCUCGUCAGGAUAUGCGUCACUGCGUCAGCAGUGUGGUAAGAUCACAUGAGGAUCACCCAUGUAGAAGGGACGAGCUGAU”, the “apparent Kd” value is, setting by setting: under setting [3], 9.59 nM; under setting [4], 88.2 nM.

Take “CGCUACACCCAGAAGGACAUGAGGAUCACCCAUGUAGGAUAUGGGAGACACAGUCCCAUGUAGAGAAAUUACGCUAGUGUAGCG”: under setting [2], the “apparent Kd” value was 79 nM. As for “UUCCGGCGUGUAGGAUAUGGAUCCGAUUAGGAUCCAGAAGGACAUGAGGAUCACCCAUGUACAUGUAAACAGUCAUCACCGGAU”, the “apparent Kd” value was 8.09 nM under setting [3] and 40.2 nM under setting [4].

“AAUGGCAUAGAGAAGGCGCCGCAGCUCUUCCUCCCAUCCCAACGACAUGAGGAUCACCCAUGUAGCGAGGAUAUCUAUACCGUU”: the “apparent Kd” value came out at 6.91 nM under setting [3] and 14.1 nM under setting [4]. As for “CCGAAUGUCACAGGAUAUGGUCCGGGCUCGCGACCAGAAGGGUGAUCUCACAUGAGGAUCACCCAUGUGUAGGCGUUAGGCUAU”, the “apparent Kd” value turned out to be 34.1 nM under setting [1] and 260 nM under setting [2].

For “CCGGAAAUAGAGGAUAUCGUAUCGGAUACGAUACGAGAAGGCUAUACAUGAGGAUCACCCAUGUGUCCUACCGG”, the “apparent Kd” value was 16.4 nM under setting [3] and 40.5 nM under setting [4]. As for “GGCUACGUUUCGUAGCAGUGUCAUCGAGAAGGCCCUGACAUGAGGAUCACCCAUGUUGUUACAUGGGAGGAUAUCGAUGAUACG”, the “apparent Kd” value amounted to 12.1 nM under setting [1] and 4.96 nM under setting [2]. In the same order, the values of “UUUGCAUUCCGAGGAUAUUCAUAUAAUAAAUAAACAUGAGGAUCACCCAUGUGGCGAUAGCCUAGGGAGAAGGCGGUUUGCUUU” are 87.7 nM and 29.6 nM. Take “CCAUCGAGUGUGAGGAUAUGCUGGUCCUUGGAUCAGCAGAAGGCACAUGAGGAUCACCCAUGUGAAUACGGUGG”: the “apparent Kd” value was determined as 29.9 nM under setting [3] and 199 nM under setting [4]. As to “AAAAAAAAAAGACAGGAUAUCCAAAAAAAAACAUGAGGAUCACCCAUGUAAAAAAAAAAAAAAUGGGAGAAGGGUCAAAAAAAAAA”, the “apparent Kd” value is, setting by setting: under setting [1], 63.2 nM; under setting [2], 32.1 nM. With “AGUAAGAUGCAGAAGGUGUUAGCUAGAGCUACGACAUGAGGAUCACCCAUGUACAAAAGCCCGUACAAGGAUAUGCAUCUUACA”, the “apparent Kd” value runs as follows: under setting [1], 4.46 nM; under setting [2], 4.21 nM. On to “UGUCGGAGCAGAGGAUAUUACAUGAGGAUCACCCAUGUAUGAACCAAUAGCUGGAAACAGUAAUGUAAGAAGGCUGCUCCGACA”, for which the “apparent Kd” value reads like this: under setting [3], 7.33 nM; under setting [4], 76.2 nM. The like results for “CCGUUGGGCUAGAAGGCUCCGGGAGGGCCGCGGAGAGGAUAUAGCACAUGAGGAUCACCCAUGUGGUAUGACCUUAUGUAAUCA” were, in that order, 37.4 nM and 82.7 nM. The like results for “UUAAUUAAAGUGAGGAUAUCUAGAGCCUCGGCUCUAGAGAAGGCACAUGAGGAUCACCCAUGUCUCAAUUAAUU” were, in that order, 15.7 nM and 26.8 nM. With “GUAGCGUAUGUAGGAUAUCGGUCAGUUUCUGAUCGAGAAGGACAUGAGGAUCACCCAUGUAAAUUACCGACUUUGUCGGGCUGC”, the “apparent Kd” value is, setting by setting: under setting [3], 8.06 nM; under setting [4], 12.4 nM. For the sequence “AAUCGAUGAUCAGGAUAUGUGGAGCCUCUAAGCGAAGAGGCGUACAUGAGGAUCACCCAUGUGACACAGAAGGGAUACAUGCGG”, the “apparent Kd” value is, setting by setting: under setting [1], 64.2 nM; under setting [2], 8.2 nM. In the same order, the values of “GUACCUUAUGAGAAGGCGAUCAUGAAACAUGAUCGAGGAUAUCAUGAAAACAUGAGGAUCACCCAUGUAUGGGUAUUAUGGUAC” are 49.6 nM and 17.7 nM.

Turning to “AUUCACCGAGGAUAUACAUGAGGAUCACCCAUGUAAAAGAAACGGUGCCAUCGGUCGUGUAGAAGGUGGUGUUA”, the “apparent Kd” value is, setting by setting: under setting [3], 16.6 nM; under setting [4], 16.1 nM.

Consider “CAGCAUAAGUAGAAGGCUAUAUAUUUAAUUAUAUAAGGAUAUACAUGAGGAUCACCCAUGUGUUCCAGCUGAAUAAUAAUAUAU”, for which the “apparent Kd” value is, setting by setting: under setting [3], 5.49 nM; under setting [4], 5.82 nM. The like results for “AAAAAACAUGAGGAUCACCCAUGUGAGGAUAUGCGAAAAAAAAAAAAAAAAAAAAAAAGCAGAAGGCACAAAAA” were, in that order, 43.9 nM and 60.8 nM. In the case of “GGAUUACAUGAGGAUCACCCAUGUGAGGAUAUCGAUGUCCCUAGCAGCGUGCGGGACUCGAGAAGGCACUUGGA”, the “apparent Kd” value by setting is: under setting [3], 47.5 nM; under setting [4], 248 nM. In the same order, the values of “AUGGGACAUGAGGAUCACCCAUGUUAGGAUAUCUCCUUAGUAACGAUCAGGCUAUAGGAGAGAAGGAACGGUCC” are 258 nM and 272 nM.

For the sequence “CCGCCAUGAGGAUAUCCAUCUGGAUCAGACUAGAUCCUGAUGGAGAAGGGACAUGAGGAUCACCCAUGUUGCGG”, the “apparent Kd” value runs as follows: under setting [3], 62.8 nM; under setting [4], 55.1 nM. In the same order, the values of “GCGUGACAUGAGGAUCACCCAUGUGAGGAUAUCUGGAUAAUUUUUAUUUUAGAUAUCCAGAGAAGGCACAUGCU” are 63.8 nM and 156 nM. On to “UUUUUUUUAUGAGGAUAUAUUUUACAUACAAAACAUGAGGAUCACCCAUGUGUUGUCCCAUGUUUAUAGAAGGCAUUUUUUUUU”, for which the “apparent Kd” value is, setting by setting: under setting [1], 418 nM; under setting [2], 598 nM. Take “AGAUGGUGAUGUUAUCUUCGUCGGACAUGAGGAUCACCCAUGUAGGAUAUGCUACUCAAAGAGUAGCAGAAGGACAUGUAUCUU”: the “apparent Kd” value under setting [3] turned out to be 119 nM and the “apparent Kd” value under setting [4] came to 896 nM. As for “GCCGCCCGAUCUGGCUUUUGGGCUAGAAGGGCAUAUGUGGUCCAGGACAUGAGGAUCACCCAUGUGCAGGAUAUAGCCCACCAC”, the “apparent Kd” value was determined as 13.7 nM under setting [3] and 24.1 nM under setting [4].
